The source made the active and inactive calls.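 The calls were made as follows: active = duplicate-averaged activation above buffer control mean plus 5 SD of those controls; inactive = the rest.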
Test: nonspecific flux increase, KCNQ1-free cells – parental CHO cells, counter-screen for KCNQ1 potentiator project (AID 493006)
Details: parental CHO-K1 cells, FluxOR thallium flux, at 10 µM; active compounds read high
How it was run: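 Test system: parental CHO-K1 cells, FluxOR dye-loaded / Probe or stimulus: potassium plus thallium depolarizing stimulus, 5x stock 12.5 mM K2SO4, Tl2SO4 / Timing: overnight 37 °C plating, 90 min dye, 20 min dark compound / Measured by: kinetic thallium-flux fluorescence / Read-out: max-minus-min fluorescence over baseline, percent of buffer-to-R-L3 span / Benchmarks: buffer and R-L3 controls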

SMILES | outcome | activation
CSc1ccccc1C(=O)NC1CCCc2ccccc21 (stereo not drawn) | inactive | 
CCOc1cc(CNCCCN2CCOCC2)ccc1OCC(=O)NC(C)(C)C | inactive | 
C=CCN1C(=O)C(CC(=O)NCC)SC1=Nc1ccc(S(N)(=O)=O)cc1 (stereo not drawn) | inactive | 
OCCN1CCN(c2ncnc3c2sc2nc(N4CCOCC4)c4c(c23)CCC4)CC1 | inactive | 
CC12CCC(C/C1=N\N=C1\NC(=O)/C(=C\c3ccc(Cl)cc3)S1)C2(C)C (stereo not drawn) |  | 175% (active)
Cc1sc(NC(=O)CS(=O)(=O)c2ccccc2)c(C#N)c1C | inactive | 
Cc1nn2c(NCc3ccccn3)cc(C(C)C)nc2c1-c1ccccc1 | inactive | 
C=CCn1c(SCN2C(=O)c3ccccc3C2=O)nc2ccc(Cl)cc2c1=O |  | 152% (active)
COc1ccc(NC(=S)N2CCC(C(O)(c3ccccc3)c3ccccc3)CC2)cc1 | inactive | 
Cc1ccc(C)c(NC(=S)NNC(=O)c2cc3c(s2)CCC(C)C3)c1 (stereo not drawn) |  | 192% (active)
CC1(C)N=C(N)NC(Nc2cccc(Br)c2)=N1 | inactive | 
O=C(c1ccccn1)c1ncc(C(F)(F)F)cc1Cl | inactive | 
COc1cccc(C(=O)NNC(=O)C(=O)Nc2ccc(C)c(Cl)c2)c1 |  | 278% (active)
Cc1cc(Br)ccc1OCC(=O)NNC(=O)c1cnccn1 | inactive | 
Cc1cc(/C=N/NC(=O)CC#N)c(C)n1-c1ccc([N+](=O)[O-])cc1 | inactive | 
Cc1noc(C)c1CSc1ncnc2sc3c(c12)CCCCC3 |  | 175% (active)
O=C(/C=C/c1ccco1)NC(=S)Nc1ccccc1O | inactive | 
C=CCn1c(O)c(N=NC(=S)Nc2cccc(C)c2)c2ccccc21 |  | 225% (active)

Reference: PubChem BioAssay
